Assays:
SK-OV-3 = assay: Growth inhibition of human SKOV3 cells assessed as cell growth at 1 nM relative to untreated control; assay type: functional; settings: read-out: Activity
SN12C [1] = assay: Growth inhibition of human SN12C cells assessed as cell growth at 10 uM relative to untreated control; assay type: functional; settings: read-out: Activity
OVCAR-3 [2] = assay: Growth inhibition of human OVCAR-3 cells assessed as cell growth at 10 nM relative to untreated control; assay type: functional; settings: read-out: Activity
NCI-H460 = assay: Growth inhibition of human NCI-H460 cells assessed as cell growth at 100 nM relative to untreated control; assay type: functional; settings: read-out: Activity
UO-31 [3] = assay: Growth inhibition of human UO31 cells assessed as cell growth at 10 nM relative to untreated control; assay type: functional; settings: read-out: Activity
MDA-MB-435 [4] = assay: Growth inhibition of human MDA-MB-435 cells assessed as cell growth at 1 nM relative to untreated control; assay type: functional; settings: read-out: Activity
CCRF-CEM = assay: Growth inhibition of human CCRF-CEM cells assessed as cell growth at 100 nM relative to untreated control; assay type: functional; settings: read-out: Activity
SK-MEL-28 [5] = assay: Growth inhibition of human SK-MEL-28 cells assessed as cell growth at 100 nM relative to untreated control; assay type: functional; settings: read-out: Activity
CAKI-1 = assay: Growth inhibition of human Caki1 cells assessed as cell growth at 1 uM relative to untreated control; assay type: functional; settings: read-out: Activity
Outline: (§1)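 Run externally at the National Cancer Institute as a 59-cell-line panel screen, with concentrations up to 100 μM. Growth was scored relative to control, where negative growth or total cell kill was possible. Data are in the Supporting Information.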

A549 [6] = assay: Growth inhibition of human A549 cells assessed as cell growth at 1 nM relative to untreated control; assay type: functional; settings: read-out: Activity
SK-MEL-2 = assay: Growth inhibition of human SK-MEL-2 cells assessed as cell growth at 1 nM relative to untreated control; assay type: functional; settings: read-out: Activity
SN12C [7] = assay: Growth inhibition of human SN12C cells assessed as cell growth at 1 nM relative to untreated control; assay type: functional; settings: read-out: Activity
RXF 393 = assay: Growth inhibition of human RXF393 cells; assay type: functional
OVCAR-4 [8] = assay: Growth inhibition of human OVCAR4 cells; assay type: functional
SR = assay: Growth inhibition of human SR cells assessed as cell growth at 10 uM relative to untreated control; assay type: functional; settings: read-out: Activity
KM12 = assay: Growth inhibition of human KM12 cells assessed as cell growth at 1 nM relative to untreated control; assay type: functional; settings: read-out: Activity
SK-MEL-28 [9] = assay: Growth inhibition of human SK-MEL-28 cells; assay type: functional
OVCAR-3 [10] = assay: Growth inhibition of human OVCAR-3 cells; assay type: functional; settings: read-out: LC50 (the source's name)
HCT-15 = assay: Growth inhibition of human HCT15 cells assessed as cell growth at 100 nM relative to untreated control; assay type: functional; settings: read-out: Activity; outline: as §1
HOP-92 = assay: Growth inhibition of human HOP92 cells assessed as cell growth at 10 uM relative to untreated control; assay type: functional; settings: read-out: Activity; outline: as §1
A549 [11] = assay: Growth inhibition of human A549 cells assessed as cell growth at 10 nM relative to untreated control; assay type: functional; settings: read-out: Activity
OVCAR-3 [12] = assay: Growth inhibition of human OVCAR-3 cells assessed as cell growth at 100 nM relative to untreated control; assay type: functional; settings: read-out: Activity
IGROV-1 = assay: Growth inhibition of human IGROV1 cells assessed as cell growth at 1 nM relative to untreated control; assay type: functional; settings: read-out: Activity
UO-31 [13] = assay: Growth inhibition of human UO31 cells assessed as cell growth at 1 nM relative to untreated control; assay type: functional; settings: read-out: Activity
UO-31 [14] = assay: Growth inhibition of human UO31 cells assessed as cell growth at 100 nM relative to untreated control; assay type: functional; settings: read-out: Activity
UACC-62 [15] = assay: Growth inhibition of human UACC62 cells assessed as cell growth at 10 nM relative to untreated control; assay type: functional; settings: read-out: Activity
[16] = Growth inhibition of human […] cells assessed as cell growth at 10 nM relative to untreated control; assay type: functional; settings: read-out: Activity
MDA-MB-435 [17] = assay: Growth inhibition of human MDA-MB-435 cells assessed as cell growth at 10 nM relative to untreated control; assay type: functional; settings: read-out: Activity
A498 = assay: Growth inhibition of human A498 cells assessed as cell growth at 10 nM relative to untreated control; assay type: functional; settings: read-out: Activity
NCI-H23 = assay: Growth inhibition of human NCI-H23 cells assessed as cell growth at 10 uM relative to untreated control; assay type: functional; settings: read-out: Activity
DU-145 = assay: Growth inhibition of human DU145 cells; assay type: functional; outline: as §1
NCI-H322M = assay: Growth inhibition of human NCI-H322M cells assessed as cell growth at 1 nM relative to untreated control; assay type: functional; settings: read-out: Activity
ACHN = assay: Growth inhibition of human ACHN cells; assay type: functional
A549 [18] = assay: Growth inhibition of human A549 cells; assay type: functional
OVCAR-5 = assay: Growth inhibition of human OVCAR5 cells; assay type: functional
HOP-62 [19] = assay: Growth inhibition of human HOP62 cells; assay type: functional; outline: as §1
HOP-62 [20] = assay: Growth inhibition of human HOP62 cells assessed as cell growth at 10 uM relative to untreated control; assay type: functional; settings: read-out: Activity; outline: as §1
[21] = Growth inhibition of human Hs 578T cells assessed as cell growth at 10 nM relative to untreated control; assay type: functional; settings: read-out: Activity
UACC-62 [22] = assay: Growth inhibition of human UACC62 cells assessed as cell growth at 100 nM relative to untreated control; assay type: functional; settings: read-out: Activity
Malme-3M = assay: Growth inhibition of human MALME-3M cells assessed as cell growth at 100 nM relative to untreated control; assay type: functional; settings: read-out: Activity
OVCAR-4 [23] = assay: Growth inhibition of human OVCAR4 cells assessed as cell growth at 10 nM relative to untreated control; assay type: functional; settings: read-out: Activity
SF-295 = assay: Growth inhibition of human SF295 cells assessed as cell growth at 1 uM relative to untreated control; assay type: functional; settings: read-out: Activity
[24] = Therapeutic index, ratio of toxic dose in BALB/c mouse to antitumor dose in human PC3 cells xenografted BALB/c mouse; assay type: cell-based, PC-3; settings: in vivo, read-out: TI
SNB-19 = assay: Growth inhibition of human SNB19 cells assessed as cell growth at 1 uM relative to untreated control; assay type: functional; settings: read-out: Activity
NCI-H522 = assay: Growth inhibition of human NCI-H522 cells assessed as cell growth at 1 nM relative to untreated control; assay type: functional; settings: read-out: Activity
SK-MEL-28 [25] = assay: Growth inhibition of human SK-MEL-28 cells assessed as cell growth at 1 uM relative to untreated control; assay type: functional; settings: read-out: Activity
MCF7 = assay: Growth inhibition of human MCF7 cells assessed as cell growth at 10 uM relative to untreated control; assay type: functional; settings: read-out: Activity
COLO 205 = assay: Growth inhibition of human COLO205 cells assessed as cell growth at 1 uM relative to untreated control; assay type: functional; settings: read-out: Activity
[26] = read-out: LC50 (the source's name)

## COc1ccc2c(c1)[nH]c1c(C)c(OS(=O)(=O)c3cccc4c(N(C)C)cccc34)ccc12
SK-OV-3
  growth at 0.001 µM: 103%
SN12C [1]
  growth at 10 µM: 30%
OVCAR-3 [2]
  growth at 0.01 µM: 100%
NCI-H460
  growth at 0.1 µM: 98%
UO-31 [3]
  growth at 0.01 µM: 92%
MDA-MB-435 [4]
  growth at 0.001 µM: 100%
CCRF-CEM
  growth at 0.1 µM: 91%
SK-MEL-28 [5]
  growth at 0.1 µM: 75%
CAKI-1
  growth at 1 µM: 69%
A549 [6]
  growth at 0.001 µM: 101%
SK-MEL-2
  growth at 0.001 µM: 115%
SN12C [7]
  growth at 0.001 µM: 96%
RXF 393
  GI50: 2.44 µM
  TGI: 5.95 µM
RXF 393; [26]
  CC50: > 100 µM
OVCAR-4 [8]
  GI50: 7.4 µM
  TGI: > 100 µM
OVCAR-4 [8]; [26]
  CC50: > 100 µM
SR
  growth at 10 µM: 7%
KM12
  growth at 0.001 µM: 110%
SK-MEL-28 [9]
  GI50: 50.3 µM
  TGI: > 100 µM
SK-MEL-28 [9]; [26]
  CC50: > 100 µM
OVCAR-3 [10]
  CC50: > 100 µM
HCT-15
  growth at 0.1 µM: 92%
HOP-92
  growth at 10 µM: -1%
A549 [11]
  growth at 0.01 µM: 97%
OVCAR-3 [12]
  growth at 0.1 µM: 97%
IGROV-1
  growth at 0.001 µM: 111%
UO-31 [13]
  growth at 0.001 µM: 94%
UO-31 [14]
  growth at 0.1 µM: 92%
UACC-62 [15]
  growth at 0.01 µM: 83%
[16]
  growth at 0.01 µM: 58%
MDA-MB-435 [17]
  growth at 0.01 µM: 95%
A498
  growth at 0.01 µM: 83%
NCI-H23
  growth at 10 µM: 8%
DU-145
  GI50: 3.54 µM
  TGI: > 100 µM
DU-145; [26]
  CC50: > 100 µM
NCI-H322M
  growth at 0.001 µM: 98%
ACHN
  GI50: 7.38 µM
  TGI: > 100 µM
ACHN; [26]
  CC50: > 100 µM
A549 [18]
  GI50: 4.98 µM
  TGI: > 100 µM
A549 [18]; [26]
  CC50: > 100 µM
OVCAR-5
  GI50: 56.1 µM
  TGI: > 100 µM
OVCAR-5; [26]
  CC50: > 100 µM
HOP-62 [19]
  GI50: 17.3 µM
  TGI: > 100 µM
HOP-62 [19]; [26]
  CC50: > 100 µM
HOP-62 [20]
  growth at 10 µM: 35%
[21]
  growth at 0.01 µM: 103%
UACC-62 [22]
  growth at 0.1 µM: 75%
Malme-3M
  growth at 0.1 µM: 85%
OVCAR-4 [23]
  growth at 0.01 µM: 92%
SF-295
  growth at 1 µM: 15%
[24]
  selectivity ratio: > 55
SNB-19
  growth at 1 µM: 45%
NCI-H522
  growth at 0.001 µM: 109%
SK-MEL-28 [25]
  growth at 1 µM: 39%
MCF7
  growth at 10 µM: 8%
COLO 205
  growth at 1 µM: 23%
